Experimental findings from the M2OR odorant receptor database are described below.

The structures appear in SMILES notation.
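Note: active if original authors judged signal statistically different from baseline.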

The assay has as its target T1, OR2M4 (Homo sapiens) (UniProt Q96R27).
T1 sequence (whole entry): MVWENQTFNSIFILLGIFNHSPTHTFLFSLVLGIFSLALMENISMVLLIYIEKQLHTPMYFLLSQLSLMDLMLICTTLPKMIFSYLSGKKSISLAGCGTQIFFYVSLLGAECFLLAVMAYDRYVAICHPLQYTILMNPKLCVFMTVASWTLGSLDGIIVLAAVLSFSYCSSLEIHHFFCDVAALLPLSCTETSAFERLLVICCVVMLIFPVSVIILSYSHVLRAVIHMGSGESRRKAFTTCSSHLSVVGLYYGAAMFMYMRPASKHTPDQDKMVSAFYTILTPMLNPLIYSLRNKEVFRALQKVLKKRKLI
The settings on record: stereoisomer not certain. The method, boiled down: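 Transient luciferase assays in mammalian cell lines were common, though methods varied by source. The values come from published papers and their supplementary material, with extra details from the original authors when needed. Responsive refers to a measured signal the original authors judged statistically different from baseline, and non-responsive (inactive) to the remainder.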
As to `CCCCC1CCC(=O)O1` (stereo not drawn), the “odorant receptor agonist call” value is “inactive”.

For `CC(=O)OCc1ccccc1`, the “odorant receptor agonist call” value is “inactive”.

Regarding `CC(CO)CS` (stereo not drawn), the “odorant receptor agonist call” value was “inactive”.

On to `CCCCCCC=CCCC=O`, for which the “odorant receptor agonist call” value was “inactive”.

On to `CCC1OC(C)=C(O)C1=O` (stereo not drawn), for which the “odorant receptor agonist call” value was “inactive”.

With `CC1=NC(C)C(C)S1` (stereo not drawn), the “odorant receptor agonist call” value is “inactive”.

For the compound `Cc1cnc(C)c(C)n1`, the “odorant receptor agonist call” value was “inactive”.

Regarding `COc1ccc(C)cc1`, the “odorant receptor agonist call” value was “active”.

Regarding `CC(C)=CCCC(C)=CCO`, the “odorant receptor agonist call” value was “inactive”.

Turning to `CC=CC(=O)C1C(C)=CCCC1(C)C` (stereo not drawn), the “odorant receptor agonist call” value is “active”.

With `CC1=C(O)C(=O)C(C)O1` (stereo not drawn), the “odorant receptor agonist call” value is “inactive”.

On to `CC1=CCC2CC1C2(C)C` (stereo not drawn), for which the “odorant receptor agonist call” value was “inactive”.

Take `CCCCC(S)C(C)CO` (stereo not drawn): the “odorant receptor agonist call” value was “inactive”.

As to `CCC1OC(=O)C(O)=C1C` (stereo not drawn), the “odorant receptor agonist call” value was “inactive”.

With `CCCCCC1COCCC1OC(C)=O` (stereo not drawn), the “odorant receptor agonist call” value is “inactive”.

Turning to `CCc1ccc(CC(C)(C)C=O)cc1`, the “odorant receptor agonist call” value was “inactive”.

Turning to `C=CC(C)(CCC=C(C)C)OC(C)=O` (stereo not drawn), the “odorant receptor agonist call” value is “inactive”.

Regarding `COC1CC2CC1C1CC(C=O)CC21` (stereo not drawn), the “odorant receptor agonist call” value was “inactive”.

Consider `CCCC(S)CCOC(C)=O` (stereo not drawn), for which the “odorant receptor agonist call” value is “inactive”.

In the case of `CC(CC=O)c1ccc(C(C)(C)C)cc1` (stereo not drawn), the “odorant receptor agonist call” value is “inactive”.

Regarding `C=CCOC(=O)COCCC(C)C`, the “odorant receptor agonist call” value was “inactive”.

With `CCCCCC(S)C(C)CO` (stereo not drawn), the “odorant receptor agonist call” value was “inactive”.

Turning to `CCCCCCCCC(OC(C)=O)OC(C)=O`, the “odorant receptor agonist call” value is “inactive”.

As for `OCc1ccccc1`, the “odorant receptor agonist call” value was “inactive”.

Turning to `CC(=O)C=CC1=C(C)CCCC1(C)C`, the “odorant receptor agonist call” value was “inactive”.

For the compound `CCC(=O)C=CC1C(C)=CCCC1(C)C` (stereo not drawn), the “odorant receptor agonist call” value is “inactive”.

In the case of `Cc1occc(=O)c1OC(=O)C(C)C`, the “odorant receptor agonist call” value was “inactive”.

`CC1=C(O)C(=O)OC1C` (stereo not drawn): the “odorant receptor agonist call” value was “inactive”.

As for `CCCC(C)C(=O)OCC` (stereo not drawn), the “odorant receptor agonist call” value was “inactive”.

On to `CC1CC(C)(c2ccccc2)CO1` (stereo not drawn), for which the “odorant receptor agonist call” value was “inactive”.

In the case of `CCCCCC1C(=O)CCC1CC(=O)OC` (stereo not drawn), the “odorant receptor agonist call” value was “inactive”.

With `CC(C)CCCC(C)(C)O`, the “odorant receptor agonist call” value was “inactive”.

On to `CCC=C(C)C(O)CCCCC` (stereo not drawn), for which the “odorant receptor agonist call” value was “inactive”.
